Experimental findings from the array DNA melting data of Ke et al. (doi:10.1101/2024.01.08.574731) are described below.

The nature of series [1]: folding enthalpy; higher = less favourable; fluorescence melt of hairpins on a sequencing array, two-state fit. To be noted: sodium 0.088 M. The method in brief:
(§1)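 Cy3 fluorescence of library hairpins on a sequenced MiSeq flow cell, with annealed Cy3 and quencher oligos, was imaged in 50 mM Na-HEPES pH 8.0, 25 mM NaCl in 2.5 °C steps up to 60 °C. Signals were normalised to pre-quench Cy3 and to control variants. Melting temperature and folding enthalpy came from bootstrapped two-state fits, inverse-variance combined over four replicates. Fitted temperatures were raised by 9.35 °C to match UV melts.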

Series [2] in a line: melting temperature; fluorescence melt of hairpins on a sequencing array, two-state fit, raised by 9.35 °C to match UV melts. The conditions noted are these: sodium 0.088 M. The method in brief: as §1

Turning to GAAACCGAAAGGTACTTC ((((((....)))..))), the folding enthalpy in series [1] was -17.8 kcal/mol. Also, the Tm in series [2] was found to be 34.6 °C.
Take GAAACCGAAAGGTATTTC ((((((....)))..))): in series [1], the folding enthalpy was -12.4 kcal/mol. Further, the Tm in series [2] turned out to be 26.6 °C.
The matching figures for GAAACCGAAAGGTCCTTC ((((((....)))..))): -14.6 kcal/mol and 30.7 °C.
The matching figures for GAAACGACGAAAGTCTTC (((..(((....)))))): -9.41 kcal/mol and 29.5 °C.
With GAAACGCCGAAAGGCTTC (((..(((....)))))), the folding enthalpy in series [1] was -7.92 kcal/mol. For the same sequence, the Tm in series [2] worked out at 23.1 °C.
As for GAAACGCGAAAGCGTTC (((.(((....)))))), the folding enthalpy in series [1] was -8.94 kcal/mol. Besides, in series [2], the Tm came out at 50.6 °C.
The matching figures for GAAACGGGAAACCATTTC ((((.((....)).)))): -21.5 kcal/mol and 28.8 °C.
The matching figures for GAAACGGGAAACCGTTTC (((((((....))))))): -50.9 kcal/mol and 60.3 °C.
For the sequence GAAAGACCGAAAGGTTTC (((..(((....)))))), in series [1], the folding enthalpy was -11.5 kcal/mol. The Tm in series [2] turned out to be 28.8 °C.
Taken in the same sequence, the figures for GAAAGACGAAAGTCATTC (((.(((....))).))) were -21.1 kcal/mol and 38.2 °C.
The matching figures for GAAAGACGAAAGTCTTC (((.(((....)))))): -12.6 kcal/mol and 44.3 °C.
GAAAGCGAAAGCTAATTC ((((((....)))..))): the folding enthalpy in series [1] was -8.31 kcal/mol. In addition, the Tm in series [2] turned out to be 28.8 °C.
The matching figures for GAAAGCGAAAGCTCTTTC ((((((....)))..))): -16.7 kcal/mol and 38.2 °C.
For GAAAGCGAAAGCTTTTTC ((((((....)))..))), the folding enthalpy in series [1] was -14.2 kcal/mol. The Tm in series [2] was 49 °C.
Regarding GAAAGCGGAAACGCTCTC ((.((((....)))).)), the folding enthalpy in series [1] was -12.3 kcal/mol. For the same sequence, in series [2], the Tm is 35 °C.
Turning to GAAAGGCCGAAAGGCTTC (((..(((....)))))), in series [1], the folding enthalpy is -8.26 kcal/mol. In addition, the Tm in series [2] amounted to 28.5 °C.
Turning to GAAAGGCGAAAGCCGTTC (((.(((....))).))), in series [1], the folding enthalpy is -11.9 kcal/mol. Besides, the Tm in series [2] turned out to be 46.7 °C.
Taken in the same sequence, the figures for GAAAGGGAAACCTTTC ((((((....)))))) were -30 kcal/mol and 47 °C.
Regarding GAAAGGGGAAACCCTTTC (((((((....))))))), the folding enthalpy in series [1] was -47 kcal/mol. The Tm in series [2] was determined as 54.8 °C.
The matching figures for GAAAGTGAAAACTTTC ((((((....)))))): -27.2 kcal/mol and 47.7 °C.
As to GAAAGTGGAAACACTTTC (((((((....))))))), the folding enthalpy in series [1] is -36.1 kcal/mol. Moreover, the Tm in series [2] was 56.8 °C.
With GAAAGTGGAAACATTTTC ((((.((....)).)))), the folding enthalpy in series [1] was -27.4 kcal/mol. The Tm in series [2] turned out to be 32.1 °C.
For GAAATACGAAAGTAATTC (((.(((....))).))), the folding enthalpy in series [1] is -15 kcal/mol. For the same sequence, the Tm in series [2] came out at 32.9 °C.
In the case of GAAATACGAAAGTATTC (((.(((....)))))), the folding enthalpy in series [1] was -12.8 kcal/mol. Moreover, the Tm in series [2] was 38.9 °C.
Turning to GAAATAGAAATATTTC ((((((....)))))), the folding enthalpy in series [1] is -21.9 kcal/mol. The Tm in series [2] was 32.7 °C.
Taken in the same sequence, the figures for GAAATCCCGAAAGGGTTC (((..(((....)))))) were -9.79 kcal/mol and 26.2 °C.
The matching figures for GAAATCCGAAAGGATTC (((.(((....)))))): -11.2 kcal/mol and 46.4 °C.
Taken in the same sequence, the figures for GAAATCGGAAACGATCTC ((.((((....)))).)) were -17.4 kcal/mol and 29.3 °C.
Take GAACAACGAAAGTTATTC (((.(((....))).))): in series [1], the folding enthalpy is -18.4 kcal/mol. In series [2], the Tm was determined as 30.1 °C.
With GAACAACGAAAGTTTTC (((.(((....)))))), the folding enthalpy in series [1] was -11.8 kcal/mol. In series [2], the Tm was 28.2 °C.
Taken in the same sequence, the figures for GAACAAGGAAACCTGTTC (((((.(....).))))) were -25.7 kcal/mol and 37.3 °C.
For GAACACACGAAAGTGTTC (((..(((....)))))), the folding enthalpy in series [1] is -20.5 kcal/mol. In addition, the Tm in series [2] came out at 46.2 °C.
The matching figures for GAACACGAAAGTGAGTTC ((((((....)))..))): -16.4 kcal/mol and 35.7 °C.
Consider GAACACGAAAGTGGGTTC ((((((....)))..))), for which, in series [1], the folding enthalpy was -16.4 kcal/mol. In series [2], the Tm worked out at 37.1 °C.
On to GAACACGAAAGTGGTTTC ((((((....)))..))), for which the folding enthalpy in series [1] was -14 kcal/mol. In series [2], the Tm came out at 35.5 °C.
As to GAACACGAAAGTGTTC ((((((....)))))), the folding enthalpy in series [1] was -30.9 kcal/mol. Moreover, the Tm in series [2] worked out at 69 °C.
